From ChEMBL document CHEMBL1123201, “7-(Trifluoromethyl)-4-aminoquinoline hypotensives: novel peripheral sympatholytics” (J Med Chem, 1986)
Calls of active or inactive are those of the source. No cut-off for these calls is given here.

Columns and labels:
[1] = tested on: Rattus norvegicus; test: Compound was tested for hypotensive activity by measuring the average change in mean arterial blood pressure in mmHg after 24 hr at 50 mg/Kg oral dosing of a conscious rat; type: functional, Artery
Method in brief: (§1)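 Restrained (towel-wrapped, to raise sympathetic tone) conscious female Sprague-Dawley rats with chronic indwelling aortic cannulas exteriorized at the nape; blood pressure recorded directly by transducer before and 4 and 24 h after oral dosing. Compound suspended in carboxymethylcellulose vehicle, 10 mL/kg; doses 50 to 0.05 mg/kg. Two rats averaged per time point; average change ≥5 mmHg taken as significant (p < 0.05).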

[2] = tested on: Rattus norvegicus; test: Compound was tested for hypotensive activity by measuring the average change in mean arterial blood pressure in mmHg after 4 hr at 50 mg/Kg oral dosing of a conscious rat; type: functional, Artery; method in brief: as §1
[3] = tested on: Rattus norvegicus; test: Hypotensive activity in conscious rat 24 hr after 5 mg/kg p.o. administration.; type: functional; details: route oral; method in brief: as §1
[4] = tested on: Rattus norvegicus; test: Hypotensive activity in conscious rat 4 hr after 5 mg/kg p.o. administration.; type: functional; details: route oral; method in brief: as §1
[5] = tested on: Rattus norvegicus; test: Compound was tested for hypotensive activity by measuring the average change in mean arterial blood pressure in mmHg after 4 hr at 1 mg/Kg oral dosing of a conscious rat; type: functional, Artery; method in brief: as §1
[6] = tested on: Rattus norvegicus; test: Compound was tested for hypotensive activity by measuring the average change in mean arterial blood pressure in mmHg after 24 hr at 1 mg/Kg oral dosing of a conscious rat; type: functional, Artery; method in brief: as §1
[7] = tested on: Rattus norvegicus; test: Compound was tested for hypotensive activity by measuring the average change in mean arterial blood pressure in mmHg after 4 hr at 0.5 mg/Kg oral dosing of a conscious rat; type: functional, Artery; method in brief: as §1
[8] = species: Mus musculus; test: Lowest dose of compound associated with unacceptable clinical signs.; type: functional
[9] = tested on: Rattus norvegicus; test: Compound was tested for hypotensive activity by measuring the average change in mean arterial blood pressure in mmHg after 24 hr at 0.5 mg/Kg oral dosing of a conscious rat; type: functional, Artery; method in brief: as §1
[10] = species: Mus musculus; test: Lowest dose of compound associated with clinical signs.; type: functional
[11] = Acute toxicity was determined in mice; type: organism-based; details: mouse, in vivo
[12] = tested on: Rattus norvegicus; test: Compound was tested for hypotensive activity by measuring the average change in mean arterial blood pressure in mmHg after 24 hr at 15 mg/Kg oral dosing of a conscious rat; type: functional, Artery; method in brief: as §1
[13] = tested on: Rattus norvegicus; test: Compound was tested for hypotensive activity by measuring the average change in mean arterial blood pressure in mmHg after 4 hr at 1.5 mg/Kg oral dosing of a conscious rat; type: functional, Artery; method in brief: as §1
[14] = tested on: Rattus norvegicus; test: Compound was tested for hypotensive activity by measuring the average change in mean arterial blood pressure in mmHg after 4 hr at 15 mg/Kg oral dosing of a conscious rat; type: functional, Artery; method in brief: as §1
[15] = tested on: Rattus norvegicus; test: Compound was tested for hypotensive activity by measuring the average change in mean arterial blood pressure in mmHg after 24 hr at 0.15 mg/Kg oral dosing of a conscious rat; type: functional, Artery; method in brief: as §1
[16] = tested on: Rattus norvegicus; test: Compound was tested for hypotensive activity by measuring the average change in mean arterial blood pressure in mmHg after 24 hr at 0.05 mg/Kg oral dosing of a conscious rat; type: functional, Artery; method in brief: as §1
[17] = tested on: Rattus norvegicus; test: Compound was tested for hypotensive activity by measuring the average change in mean arterial blood pressure in mmHg after 4 hr at 0.15 mg/Kg oral dosing of a conscious rat; type: functional, Artery; method in brief: as §1
[18] = tested on: Rattus norvegicus; test: Compound was tested for hypotensive activity by measuring the average change in mean arterial blood pressure in mmHg after 4 hr at 0.05 mg/Kg oral dosing of a conscious rat; type: functional, Artery; method in brief: as §1
[19] = tested on: Rattus norvegicus; test: Compound was tested for hypotensive activity by measuring the average change in mean arterial blood pressure in mmHg after 24 hr at 1.5 mg/Kg oral dosing of a conscious rat; type: functional, Artery; method in brief: as §1
[20] = species: Mus musculus; test: Lowest dose of compound associated with clinical signs; type: functional
[21] = tested on: Rattus norvegicus; test: Compound was tested for hypotensive activity by measuring the average change in mean arterial blood pressure in mmHg at 3 mg/Kg oral dosing of a conscious rat; IA is Inactive; type: functional, organism-based; details: Artery; method in brief: as §1
[22] = tested on: Rattus norvegicus; test: Compound was tested for hypotensive activity by measuring the average change in mean arterial blood pressure in mmHg after 4 hr at 10 mg/Kg oral dosing of a conscious rat; type: functional, Artery; method in brief: as §1
[23] = tested on: Rattus norvegicus; test: Compound was tested for hypotensive activity by measuring the average change in mean arterial blood pressure in mmHg after 24 hr at 10 mg/Kg oral dosing of a conscious rat; type: functional, Artery; method in brief: as §1
[24] = tested on: Rattus norvegicus; test: Compound was tested for hypotensive activity by measuring the average change in mean arterial blood pressure in mmHg 24 hr after at 50 mg/Kg oral dosing of a conscious rat; type: functional, Artery; method in brief: as §1
[25] = tested on: Rattus norvegicus; test: Compound was tested for hypotensive activity by measuring the average change in mean arterial blood pressure in mmHg at 4 hr after at 50 mg/Kg oral dosing of a conscious rat; type: functional, Artery; method in brief: as §1

## COc1ccc(N2CCN(C(=O)c3ccc(Nc4ccnc5cc(C(F)(F)F)ccc45)cc3)CC2)cc1
[1]
  Activity: -18 mmHg
[2]
  Activity: -19 mmHg

## COc1ccc(C2=CCN(C(=O)c3ccc(Nc4ccnc5cc(C(F)(F)F)ccc45)cc3)CC2)cc1
[3]
  Activity: -2 mmHg
[4]
  Activity: -6 mmHg

## O=C(c1ccc(Nc2ccnc3cc(C(F)(F)F)ccc23)cc1)N1CCN(c2ccc(F)cc2)CC1
[3]
  Activity: -10 mmHg
[5]
  Activity: -12 mmHg
[6]
  Activity: 1 mmHg
[4]
  Activity: -11 mmHg

## COc1cc(N2CCN(C(=O)c3ccc(Nc4ccnc5cc(C(F)(F)F)ccc45)cc3)CC2)nc(OC)n1
[7]
  Activity: -2 mmHg
[3]
  Activity: -24 mmHg
[1]
  Activity: -29 mmHg
[8]
  Dose: <100 mg/kg
[9]
  Activity: -12 mmHg
[10]
  Dose: <100 mg/kg
[11]
  LD50: > 3160 mg/kg
[2]
  Activity: -13 mmHg
[4]
  Activity: -10 mmHg

## O=C(c1ccc(Nc2ccnc3cc(C(F)(F)F)ccc23)cc1)N1CCN(S(=O)(=O)c2ccc(Cl)cc2)CC1
[7]
  Activity: -13 mmHg
[3]
  Activity: -34 mmHg
[8]
  Dose: >3160 mg/kg
[9]
  Activity: -15 mmHg
[10]
  Dose: <100 mg/kg
[11]
  LD50: > 3160 mg/kg
[4]
  Activity: -20 mmHg

## Cc1cc(N2CCN(C(=O)c3ccc(Nc4ccnc5cc(C(F)(F)F)ccc45)cc3)CC2)nc(N)n1
[1]
  Activity: -4 mmHg
[2]
  Activity: -3 mmHg

## COc1ccc(C2(O)CCN(C(=O)c3ccc(Nc4ccnc5cc(C(F)(F)F)ccc45)cc3)CC2)cc1
[3]
  Activity: -5 mmHg
[4]
  Activity: -15 mmHg

## CSc1nccc(N2CCN(C(=O)c3ccc(Nc4ccnc5cc(C(F)(F)F)ccc45)cc3)CC2)n1
[3]
  Activity: -16 mmHg
[4]
  Activity: -8 mmHg

## O=C(c1ccc(Nc2ccnc3cc(C(F)(F)F)ccc23)cc1)N1CCN(S(=O)(=O)c2ccc(F)cc2)CC1 [LOSULAZINE]
[7]
  Activity: -10 mmHg
[12]
  Activity: -25 mmHg
[8]
  Dose: >3160 mg/kg
[9]
  Activity: -15 mmHg
[10]
  Dose: 100 mg/kg
[13]
  Activity: -17 mmHg
[14]
  Activity: -19 mmHg
[15]
  Activity: -14 mmHg
[16]
  Activity: -2 mmHg
[11]
  LD50: > 3160 mg/kg
[17]
  Activity: -12 mmHg
[18]
  Activity: -6 mmHg
[19]
  Activity: -21 mmHg

## CS(=O)(=O)c1ccc(N2CCN(C(=O)c3ccc(Nc4ccnc5cc(C(F)(F)F)ccc45)cc3)CC2)cc1
[7]
  Activity: -7 mmHg
[3]
  Activity: -16 mmHg
[8]
  Dose: 1000 mg/kg
[9]
  Activity: -5 mmHg
[10]
  Dose: 316 mg/kg
[11]
  LD50: 3160 mg/kg
[4]
  Activity: -10 mmHg

## O=C(c1ccc(Nc2ccnc3cc(C(F)(F)F)ccc23)cc1)N1CCN(c2ccccn2)CC1
[7]
  Activity: 2 mmHg
[3]
  Activity: -13 mmHg
[8]
  Dose: 316 mg/kg
[9]
  Activity: -2 mmHg
[10]
  Dose: <100 mg/kg
[11]
  LD50: 1400 mg/kg
[4]
  Activity: -10 mmHg

## Cc1ccccc1N1CCN(S(=O)(=O)c2ccc(Nc3ccnc4cc(C(F)(F)F)ccc34)cc2)CC1
[7]
  Activity: -1 mmHg
[3]
  Activity: -13 mmHg
[9]
  Activity: 0 mmHg
[4]
  Activity: -10 mmHg

## O=C(c1ccc(Nc2ccnc3cc(C(F)(F)F)ccc23)cc1)N1CCNCC1
[20]
  Dose: 100 mg/kg
[21]
  Activity: inactive
[8]
  Dose: 1000 mg/kg
[22]
  Activity: -7 mmHg
[23]
  Activity: -8 mmHg
[11]
  LD50: 1780 mg/kg
[24]
  Activity: -22 mmHg
[25]
  Activity: -15 mmHg
